Laboratory results published in ChEMBL document CHEMBL2424547, “Synthesis and biological analysis of benzazol-2-yl piperazine sulfonamides as 11β-hydroxysteroid dehydrogenase 1 inhibitors” (Bioorg Med Chem Lett, 2013).
Activity calls are given as the source filed them. No cut-off for these calls is given here.

How the values were obtained:
Type in all cases: cell-based
[1] = target: T1, 11-beta-hydroxysteroid dehydrogenase type 2 (Homo sapiens) (UniProt P80365); assay: Inhibition of human 11beta-HSD2 expressed in HEK293 cells assessed as [1,2,6,7-3H]-cortisol oxidation to [1,2-3H]-cortisone at 20 uM after 10 mins in presence of NAD+
T1 sequence (whole entry): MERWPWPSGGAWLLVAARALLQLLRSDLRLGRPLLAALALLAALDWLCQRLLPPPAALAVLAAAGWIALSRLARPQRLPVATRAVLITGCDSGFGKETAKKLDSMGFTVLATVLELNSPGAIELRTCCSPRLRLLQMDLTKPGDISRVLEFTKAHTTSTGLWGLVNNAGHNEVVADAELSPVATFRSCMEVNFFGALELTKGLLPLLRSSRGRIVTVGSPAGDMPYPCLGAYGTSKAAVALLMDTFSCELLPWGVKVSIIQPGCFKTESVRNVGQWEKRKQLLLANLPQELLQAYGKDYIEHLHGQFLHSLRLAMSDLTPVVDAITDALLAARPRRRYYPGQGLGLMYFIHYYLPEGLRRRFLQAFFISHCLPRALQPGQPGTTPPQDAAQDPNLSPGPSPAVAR

[2] = target: T2, 11-beta-hydroxysteroid dehydrogenase 1 (Homo sapiens, UniProt P28845); assay: Inhibition of human 11beta-HSD1 expressed in HEK293 cells assessed as [1,2-3H]-cortisone reduction […] after 10 mins in presence of NADPH
Procedure, shortened: (§1)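 Cell-free 11β-HSD1 activity assay. Compounds were first screened at a single 20 µM concentration, and IC50 values were then determined for selected compounds. Values are mean ± SD from at least three independent experiments.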
Target sequence in this assay (P28845 whole entry): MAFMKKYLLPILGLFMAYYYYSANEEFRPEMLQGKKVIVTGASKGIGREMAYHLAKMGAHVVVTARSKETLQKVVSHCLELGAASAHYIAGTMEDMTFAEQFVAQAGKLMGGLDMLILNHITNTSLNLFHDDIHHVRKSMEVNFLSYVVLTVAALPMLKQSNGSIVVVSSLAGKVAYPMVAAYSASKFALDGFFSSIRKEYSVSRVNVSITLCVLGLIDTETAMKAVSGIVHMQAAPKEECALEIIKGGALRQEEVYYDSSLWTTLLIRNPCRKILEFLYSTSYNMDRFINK

[3] = target: T2, 11-beta-hydroxysteroid dehydrogenase 1; assay: Inhibition of human 11beta-HSD1 expressed in HEK293 cells assessed as [1,2-3H]-cortisone reduction […] measured as residual activity at 20 uM after 10 mins relative to control in presence of NADPH; procedure, shortened: as §1
Target sequence in this assay (P28845 whole entry, looked up): as the sequence (P28845 whole entry) above

[4] = target: T2, 11-beta-hydroxysteroid dehydrogenase 1; assay: Inhibition of human 11beta-HSD1 expressed in HEK293 cells assessed as [1,2-3H]-cortisone reduction […] measured as residual activity after 10 mins relative to control in presence of NADPH; procedure, shortened: as §1
Target sequence in this assay (P28845 whole entry, looked up): as the sequence (P28845 whole entry) above

SMILES	inhibition [1]	IC50 ([2]; read-out: IC50) [µM]	Activity [3] [%]	IC50 ([2]; hek293)	Activity [4] [%]
Cc1ccc(S(=O)(=O)N2CCN(c3nc4ccccc4[nH]3)CC2)cc1	inactive		50		
Cn1c(N2CCN(S(=O)(=O)c3cccc(C(=O)NO)c3)CC2)nc2ccccc21	inactive		60		
COc1ccc(S(=O)(=O)N2CCN(c3nc4ccccc4n3C)CC2)cc1OC	inactive	18.5			
CC(C)(C)c1ccc(S(=O)(=O)N2CCN(c3nc4ccccc4o3)CC2)cc1	inactive			ND(Insoluble)	18
COc1ccc(S(=O)(=O)N2CCN(c3nc4ccccc4n3C)CC2)cc1[N+](=O)[O-]	inactive	27.2			
Cc1ccc(S(=O)(=O)N2CCN(c3nc4ccccc4s3)CC2)cc1	inactive		89		
Cc1ccc(C(=O)N2CCN(c3nc4ccccc4[nH]3)CC2)cc1	inactive		65		

Further lines, results first:

inhibition [1]	IC50 ([2]; read-out: IC50) [µM]	Activity [3] [%]	IC50 ([2]; hek293)	Activity [4] [%]	SMILES
inactive	0.7				Cc1ccc(S(=O)(=O)N2CCN(c3nc4ccccc4n3C)CC2)cc1
inactive		90			Cn1c(N2CCN(S(=O)(=O)c3ccc(C(=O)NO)cc3)CC2)nc2ccccc21
inactive	4.2				COc1ccc(S(=O)(=O)N2CCN(c3nc4ccccc4n3C)CC2)cc1
inactive	4.8				Cn1c(N2CCN(S(=O)(=O)c3ccc(C(C)(C)C)cc3)CC2)nc2ccccc21
inactive		75			Cn1c(N2CCN(S(=O)(=O)c3cccc(C(=O)O)c3)CC2)nc2ccccc21
inactive		90			Cn1c(N2CCN(S(=O)(=O)c3ccc(C(=O)O)cc3)CC2)nc2ccccc21
inactive	6.4				Cn1c(N2CCN(S(=O)(=O)c3ccccc3)CC2)nc2ccccc21
